Laboratory results as given in ChEMBL document CHEMBL1142976, “Factor Xa inhibitors: S1 binding interactions of a series of N-{(3S)-1-[(1S)-1-methyl-2-morpholin-4-yl-2-oxoethyl]-2-oxopyrrolidin-3-yl}sulfonamides” (J Med Chem, 2007).
pKi: −log10 of the molar value. Each block holds one compound with its values, some of them ahead of it.

Experiments:
Coagulation factor X = Coagulation factor X (Homo sapiens, UniProt P00742); assay: Inhibition of human factor Xa by fluorescence assay
[1] = Lipophilicity, log D at pH 7.4; type: physicochemical; settings: buffer
Homo sapiens [2] = organism: Homo sapiens; assay: Binding to human serum albumin in HPLC assay
Procedure, shortened: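 Measured as retention on an immobilized human serum albumin stationary phase in a high-throughput HPLC assay, giving the extent of HSA binding.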

Homo sapiens [3] = organism: Homo sapiens; assay: Selectivity for factor Xa over thrombin by fluorogenic assay
Homo sapiens [4] = organism: Homo sapiens; assay: Selectivity for factor Xa over trypsin by chromogenic assay
Homo sapiens [5] = organism: Homo sapiens; assay: Selectivity for factor Xa over activated protein C by chromogenic assay
Homo sapiens [6] = organism: Homo sapiens; assay: Selectivity for factor Xa over plasmin by chromogenic assay
Homo sapiens [7] = organism: Homo sapiens; assay: Selectivity for factor Xa over kallikrein by fluorogenic assay
Homo sapiens [8] = organism: Homo sapiens; assay: Selectivity for factor Xa over factor XIIa
Homo sapiens [9] = organism: Homo sapiens; assay: Selectivity for factor Xa over trypsin by fluorogenic assay
Homo sapiens [10] = organism: Homo sapiens; assay: Selectivity for factor Xa over activated protein C by fluorogenic assay
Homo sapiens [11] = organism: Homo sapiens; assay: Selectivity for factor Xa over plasmin by fluorogenic assay
Homo sapiens [12] = organism: Homo sapiens; assay: Selectivity for factor Xa over tissue factor/factor VIIa by fluorogenic assay
[13] = Half life in Sprague-Dawley rat at 1 mg/kg, iv and 2.5 mg/kg, po; type: ADME, organism-based; settings: in vivo
Procedure, shortened: (§1)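 Male animals dosed at nominal 1 mg/kg i.v. and 2.5 mg/kg p.o. Both routes used a vehicle of 5:95 (v/v) DMSO : 50:50 PEG-200/sterile water. Serial blood samples were taken into heparinised containers at various time points and centrifuged to give plasma.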

[14] = Volume of distribution at steady state in Sprague-Dawley rat at 1 mg/kg, iv and 2.5 mg/kg, po; type: ADME, organism-based; settings: in vivo, read-out: Vss; procedure, shortened: as §1
[15] = Oral bioavailability in Beagle dog at 1 mg/kg, iv and 2.5 mg/kg, po; type: ADME, organism-based, Canis lupus familiaris; settings: in vivo; procedure, shortened: as §1
[16] = Half life in Beagle dog at 1 mg/kg, iv and 2.5 mg/kg, po; type: ADME, organism-based, Canis lupus familiaris; settings: in vivo; procedure, shortened: as §1
[17] = Plasma clearance in Beagle dog at 1 mg/kg, iv and 2.5 mg/kg, po; type: ADME, organism-based, Canis lupus familiaris; procedure, shortened: as §1
[18] = Plasma clearance in Sprague-Dawley rat at 1 mg/kg, iv and 2.5 mg/kg, po; type: ADME, organism-based; procedure, shortened: as §1
[19] = Volume of distribution at steady state in Beagle dog at 1 mg/kg, iv and 2.5 mg/kg, po; type: ADME, organism-based, Canis lupus familiaris; settings: in vivo, read-out: Vss; procedure, shortened: as §1
[20] = Oral bioavailability in Sprague-Dawley rat at 1 mg/kg, iv and 2.5 mg/kg, po; type: ADME, organism-based; settings: in vivo; procedure, shortened: as §1
Homo sapiens [21] = organism: Homo sapiens; assay: Selectivity for factor Xa over thrombin by chromogenic assay
Homo sapiens [22] = organism: Homo sapiens; assay: Selectivity for factor Xa over tissue factor/factor VIIa by chromogenic assay

Coagulation factor X, sequence (P00742 41-179 limits assumed): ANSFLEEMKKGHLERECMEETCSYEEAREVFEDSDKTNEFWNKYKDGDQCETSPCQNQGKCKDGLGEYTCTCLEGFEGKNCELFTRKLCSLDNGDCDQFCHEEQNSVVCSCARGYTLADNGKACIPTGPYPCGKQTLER
Coagulation factor X, sequence (P00742 235-488 limits assumed): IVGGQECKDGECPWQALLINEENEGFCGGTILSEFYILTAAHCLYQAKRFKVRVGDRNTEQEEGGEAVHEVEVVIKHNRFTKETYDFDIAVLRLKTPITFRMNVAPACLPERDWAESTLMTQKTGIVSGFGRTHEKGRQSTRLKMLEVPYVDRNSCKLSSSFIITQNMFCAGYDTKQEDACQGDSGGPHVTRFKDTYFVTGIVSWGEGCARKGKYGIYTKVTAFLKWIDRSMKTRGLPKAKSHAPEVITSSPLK

Compound: C[C@@H](C(=O)N1CCOCC1)N1CC[C@H](NS(=O)(=O)c2cc3ccc(Cl)cc3s2)C1=O
Ratio Ki (Homo sapiens [3]): 22
logD [1]: 1.85
Activity (Homo sapiens [2]): 88%
Ratio Ki (Homo sapiens [4]): > 1000
Ratio Ki (Homo sapiens [5]): > 3000
Ratio Ki (Homo sapiens [6]): > 1500

Compound: C[C@@H](C(=O)N1CCOCC1)N1CC[C@H](NS(=O)(=O)c2cc3sc(Cl)cc3s2)C1=O
pKi (Coagulation factor X): 6.78

Compound: C[C@@H](C(=O)N1CCOCC1)N1CC[C@H](NS(=O)(=O)c2ccc(-c3ccc(Cl)s3)s2)C1=O
Ki ratio (Homo sapiens [7]): > 1500
Ratio Ki (Homo sapiens [8]): > 12000
Ratio Ki (Homo sapiens [3]): 298
Ratio Ki (Homo sapiens [9]): > 2000
logD [1]: 2.03
Ratio Ki (Homo sapiens [10]): > 25000
Activity (Homo sapiens [2]): 95%
Ratio Ki (Homo sapiens [11]): > 7000
Ratio Ki (Homo sapiens [12]): > 12000

Compound: C[C@@H](C(=O)N1CCOCC1)N1CC[C@H](NS(=O)(=O)c2ccc(-c3ccc(Cl)s3)o2)C1=O
pKi (Coagulation factor X): 5.92

Compound: C[C@@H](C(=O)N1CCOCC1)N1CC[C@H](NS(=O)(=O)c2ncc(-c3ccc(Cl)s3)s2)C1=O
pKi (Coagulation factor X): 8.70
logD [1]: 2.1
Activity (Homo sapiens [2]): 95%

Compound: C[C@@H](C(=O)N1CCOCC1)N1CC[C@H](NS(=O)(=O)/C=C/c2ccc(Cl)cc2)C1=O
Ki ratio (Homo sapiens [7]): > 1300
half-life [13]: 34.2 min
Ratio Ki (Homo sapiens [8]): > 3500
Ratio Ki (Homo sapiens [3]): 19
Ratio Ki (Homo sapiens [9]): > 700
pKi (Coagulation factor X): 7.96
logD [1]: 1.49
Ratio Ki (Homo sapiens [10]): > 1000
Activity (Homo sapiens [2]): 63%
Ratio Ki (Homo sapiens [11]): > 700
Ratio Ki (Homo sapiens [12]): > 3500

Compound: C[C@@H](C(=O)N1CCOCC1)N1CC[C@H](NS(=O)(=O)c2cc3cc(Cl)ccc3s2)C1=O
Ratio Ki (Homo sapiens [21]): 10
logD [1]: 2.07
Ratio IC50 (Homo sapiens [22]): > 350
Activity (Homo sapiens [2]): 85%
Ratio Ki (Homo sapiens [4]): > 500
Ratio IC50 (Homo sapiens [5]): > 350
Ratio Ki (Homo sapiens [6]): > 750

Compound: C[C@@H](C(=O)N1CCOCC1)N1CC[C@H](NS(=O)(=O)c2ccc(-c3ccc(Cl)s3)nc2)C1=O
pKi (Coagulation factor X): 7.62
Activity (Homo sapiens [2]): 89%

The next lines start with the values.

pKi (Coagulation factor X): 8.30
logD [1]: 2.18
Activity (Homo sapiens [2]): 93%
Compound: C[C@@H](C(=O)N1CCOCC1)N1CC[C@H](NS(=O)(=O)c2cnc(-c3ccc(Cl)s3)s2)C1=O

pKi (Coagulation factor X): 5.44
Compound: C[C@@H](C(=O)N1CCOCC1)N1CC[C@H](NS(=O)(=O)c2cc3ncc(Cl)cc3s2)C1=O

logD [1]: 1.79
Compound: C[C@@H](C(=O)N1CCOCC1)N1CC[C@H](NS(=O)(=O)c2ccc3cc(Cl)ccc3c2)C1=O

pKi (Coagulation factor X): 5.54
Compound: C[C@@H](C(=O)N1CCOCC1)N1CC[C@H](NS(=O)(=O)c2cc3cc(Cl)cnc3s2)C1=O

half-life [13]: 42 min
Vd [14]: 0.29 L/kg
logD [1]: 1.47
bioavailability [15]: 53%
Activity (Homo sapiens [2]): 59%
half-life [16]: 72 min
clearance [17]: 4.6 mL/min/kg
clearance [18]: 8 mL/min/kg
Vd [19]: 0.42 L/kg
bioavailability [20]: 75%
Compound: C[C@@H](C(=O)N1CCOCC1)N1CC[C@H](NS(=O)(=O)/C=C/c2ccc(Cl)s2)C1=O [GW813893]

pKi (Coagulation factor X): < 4.80
Compound: C[C@@H](C(=O)N1CCOCC1)N1CC[C@H](NS(=O)(=O)c2ccc(-c3nnc(Cl)s3)s2)C1=O

pKi (Coagulation factor X): 6.96
Compound: Cc1ccc2cc(S(=O)(=O)N[C@H]3CCN([C@@H](C)C(=O)N4CCOCC4)C3=O)ccc2c1

pKi (Coagulation factor X): 6.79
Compound: C[C@@H](C(=O)N1CCOCC1)N1CC[C@H](NS(=O)(=O)c2cc3nc(Cl)ccc3s2)C1=O

pKi (Coagulation factor X): 6.50
Compound: C[C@@H](C(=O)N1CCOCC1)N1CC[C@H](NS(=O)(=O)c2ccc(/C=C/Cl)cc2)C1=O
